Assay results as given in article PMC7127107 (Bioorganic & Medicinal Chemistry, 2013).

Tests used:
PEDV [1] = test: Western blot of viral spike; type: cell-based, porcine epidemic diarrhea virus
Outline: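 Vero cells at about 90% confluence were infected with PEDV at MOI 0.01 for 1 h, then cultured with 30 μM test compound or 0.5% DMSO. Cells were harvested at 6, 12, 18 and 24 h and lysed, and proteins were separated on Bis–Tris gels and blotted to nitrocellulose. Blots were probed with anti-S antibody (12 h, 4 °C) and HRP secondary, then developed by chemiluminescence; GAPDH served as loading control.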

[2] = Cytotoxicity in Vero cells; type: cell-based; settings: African green monkey
Outline: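 Vero cells were seeded at 1 × 10^5 cells/well and grown for 48 h. They were then exposed for 72 h to twofold serial dilutions of test compound (5–600 μg/mL or μM). MTT was added for 4 h at 37 °C, and formazan was dissolved in 0.04 M HCl–isopropanol. Absorbance was read at 540 nm minus 655 nm background. CC50 came from regression analysis; experiments were run three times.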

PEDV SM98 strain [3] = test: Post-treatment antiviral assay; type: cell-based, porcine epidemic diarrhea virus; settings: for IC50: Porcine epidemic diarrhea virus, Vero, read-out: Post-treatment IC50
Outline: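 Near-confluent Vero monolayers (1 × 10^5 cells/well) were infected with PEDV SM98 at MOI 0.01 for 1 h with occasional rocking. Inoculum was replaced by EMEM containing test compound (1–200 μM), in triplicate. After 72 h, viability was read by MTT (4 h, 37 °C; A540 minus 655 nm). IC50 came from regression analysis, and SI = CC50/IC50.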

PEDV SM98 strain [4] = test: Simultaneous-treatment antiviral assay; type: cell-based, porcine epidemic diarrhea virus; settings: for selectivity ratio at 72 h: African green monkey, Vero cells infected with PEDV SM98 strain; for IC50: Porcine epidemic diarrhea virus, Vero, read-out: Simultaneous-treatment IC50
Outline: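 Test compound at various concentrations was premixed with PEDV SM98 (MOI 0.01) for 1 h at 4 °C. The mixture was put on near-confluent Vero monolayers (1 × 10^5 cells/well) for 1 h with occasional rocking, then replaced with fresh medium; triplicate wells. After 72 h, MTT was read (4 h, 37 °C; A540 minus 655 nm). IC50 came from regression analysis, and SI = CC50/IC50.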

PEDV (SM98 strain) [5] = test: Hemagglutination inhibition; type: cell-based, porcine epidemic diarrhea virus; settings: 4 HAU PEDV, rabbit RBCs, 1 h room temperature
Outline: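 PEDV at 4 HAU was mixed with an equal volume of twofold serial dilutions of test compound in PBS (pH 7.4), with PBS alone as negative control, for 1 h at 4 °C. The mixture was combined with an equal volume of 1% rabbit RBC suspension and incubated 1 h at room temperature. Experiments were run three times.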

PEDV (SM98 strain) [6] = test: Confocal immunofluorescence imaging of PEDV-infected Vero cells; type: cell-based, porcine epidemic diarrhea virus; settings: 30 μM, 24 h
PEDV [7] = test: Quantitative real-time RT-PCR of intracellular viral RNA; type: cell-based, porcine epidemic diarrhea virus

| IC50 (PEDV SM98 strain [3]) [µM] | IC50 (PEDV SM98 strain [4]) [µM] | Compound | Synthesis of viral proteins, late stage (PEDV [1]; 30 μM, 18 and 24 h) | Synthesis of viral proteins (S protein) (PEDV [1]; 5–50 μM, 24 h post-infection) | CC50 at 72 h [2] [µM] | selectivity ratio at 72 h (PEDV SM98 strain [3]; African green monkey, Vero cells infected with PEDV SM98 strain) | selectivity ratio at 72 h (PEDV SM98 strain [4]) | Minimum concentration that completely inhibited viral hemagglutination (PEDV (SM98 strain) [5]; listed as dieckol (5)) [µM] | Number of fluorescence-positive, PEDV-infected cells (PEDV (SM98 strain) [6]) | Viral RNA levels, early stage (PEDV [7]; 30 μM, 6 and 12 h after infection) | Viral RNA levels, late stage (PEDV [7]; 30 μM, 18 and 24 h after infection, vs untreated/infected cells (0.5% DMSO)) | Viral RNA levels relative to vehicle-treated cells (PEDV [7]; 50 μM, 24 h after infection, ORF3 gene normalized to GAPDH) | Effect on viral RNA levels (PEDV [7]; 5–50 μM, 24 h after infection) | Minimum concentration that completely inhibited viral hemagglutination (PEDV (SM98 strain) [5]; listed as eckol (2)) [µM] | Simultaneous-treatment IC50 (PEDV SM98 strain [4]; mixed with virus 0.01 MOI 1 h at 4 °C, Vero cells, 72 h) |
| --- | --- | --- | --- | --- | --- | --- | --- | --- | --- | --- | --- | --- | --- | --- | --- |
| 14.6 ± 1.3 | 16.6 ± 3 | Oc1cc(O)cc(Oc2c(O)cc(O)c3c2Oc2c(O)cc(Oc4c(O)cc(Oc5c(O)cc(O)c6c5Oc5c(O)cc(O)cc5O6)cc4O)cc2O3)c1 [Compound 5, dieckol] | strongly inhibited | inhibited the synthesis of viral proteins | 490.6 ± 1.6 | 33.6 | 29.5 | 3.8 to 5.4 | reduced the number of fluorescence-positive, PEDV-infected cells | largely unchanged | markedly decreased | 30–40% | significantly reduced viral RNA levels in dose-dependent manner |  |  |
| > 200 | 22.5 ± 2.2 | Oc1cc(O)cc(Oc2c(O)cc(O)c3c2Oc2c(O)cc(O)cc2O3)c1 [Compound 2, eckol] |  |  | 388.3 ± 2.6 |  | 17.2 |  |  |  |  |  |  | 3.8 to 5.4 |  |
| > 200 | > 200 | Oc1cc(O)cc(O)c1 [Compound 1, phloroglucinol] |  |  | 374 ± 4 |  |  |  |  |  |  |  |  |  | did not show significant inhibitory effects |
